Assay results taken from ChEMBL document CHEMBL4304816, “A Novel Biphenyl-based Chemotype of Retinoid X Receptor Ligands Enables Subtype and Heterodimer Preferences” (ACS Med Chem Lett, 2019).
The source made the active and inactive calls. The rule behind the calls is not given here.

Tests used:
Format in all cases: cell-based
[1] = organism: Homo sapiens; test: Agonist activity at full-length human PPARgamma/RXR expressed in HEK293T cells at 20 uM after 14 to 16 hrs in presence of 1 uM rosiglitazone by dual-glo luciferase reporter gene assay relative to rosiglitazone
How it was run: (§1)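 RXR:PPARγ heterodimer reporter assay run with reference PPARγ agonist rosiglitazone (1 μM) co-applied. Read-out is mean relative synergistic activation, from three independent experiments each run in duplicate.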

[2] = molecular target: T1, Retinoic acid receptor gamma (Homo sapiens) (UniProt P13631); test: Agonist activity at Gal4-LBD fused RARgamma (unknown origin) expressed in HEK293T cells after at 10 uM 14 to 16 hrs by dual-Glo luciferase assay
T1 sequence (whole entry): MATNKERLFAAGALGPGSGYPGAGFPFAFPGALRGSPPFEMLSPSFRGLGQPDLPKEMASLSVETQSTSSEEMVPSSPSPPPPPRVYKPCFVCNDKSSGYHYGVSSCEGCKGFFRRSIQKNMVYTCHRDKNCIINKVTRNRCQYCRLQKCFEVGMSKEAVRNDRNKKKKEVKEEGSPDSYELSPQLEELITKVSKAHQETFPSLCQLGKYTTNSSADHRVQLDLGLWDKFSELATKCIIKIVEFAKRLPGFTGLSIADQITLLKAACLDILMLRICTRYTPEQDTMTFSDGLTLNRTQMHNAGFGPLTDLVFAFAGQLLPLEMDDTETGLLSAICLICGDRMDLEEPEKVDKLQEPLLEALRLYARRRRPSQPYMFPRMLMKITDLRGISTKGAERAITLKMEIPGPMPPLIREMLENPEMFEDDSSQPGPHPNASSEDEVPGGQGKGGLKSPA
How it was run: (§2)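 Gal4-hybrid reporter gene selectivity panel of related nuclear receptors (PPARα/β/γ, RARα/β/γ) in HEK293T cells. Activity is read as mean fold activation versus 0.1% DMSO vehicle, n ≥ 2.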

[3] = molecular target: T2, Retinoic acid receptor alpha (Homo sapiens) (UniProt P10276); test: Agonist activity at Gal4-LBD fused RARalpha (unknown origin) expressed in HEK293T cells at 10 uM after 14 to 16 hrs by dual-Glo luciferase assay; how it was run: as §2
T2 sequence (whole entry): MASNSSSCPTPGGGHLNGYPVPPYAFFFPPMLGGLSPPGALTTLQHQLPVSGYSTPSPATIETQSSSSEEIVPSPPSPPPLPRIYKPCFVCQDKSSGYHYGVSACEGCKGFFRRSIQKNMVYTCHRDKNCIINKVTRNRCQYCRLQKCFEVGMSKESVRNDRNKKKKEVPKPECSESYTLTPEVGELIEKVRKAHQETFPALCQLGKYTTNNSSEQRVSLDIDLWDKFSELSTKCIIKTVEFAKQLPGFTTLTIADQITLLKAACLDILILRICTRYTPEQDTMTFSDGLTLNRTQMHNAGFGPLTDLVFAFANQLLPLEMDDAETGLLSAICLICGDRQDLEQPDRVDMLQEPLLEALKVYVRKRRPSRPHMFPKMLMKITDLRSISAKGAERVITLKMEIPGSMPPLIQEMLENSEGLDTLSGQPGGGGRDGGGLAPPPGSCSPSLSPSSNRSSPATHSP

[4] = molecular target: T3, Retinoic acid receptor RXR-beta (Homo sapiens) (UniProt P28702); test: Agonist activity at Gal4-LBD fused RXRbeta (unknown origin) expressed in HEK293T cells assessed as fold activation after 14 to 16 hrs by dual-Glo luciferase assay relative to untreated control
T3 sequence (whole entry): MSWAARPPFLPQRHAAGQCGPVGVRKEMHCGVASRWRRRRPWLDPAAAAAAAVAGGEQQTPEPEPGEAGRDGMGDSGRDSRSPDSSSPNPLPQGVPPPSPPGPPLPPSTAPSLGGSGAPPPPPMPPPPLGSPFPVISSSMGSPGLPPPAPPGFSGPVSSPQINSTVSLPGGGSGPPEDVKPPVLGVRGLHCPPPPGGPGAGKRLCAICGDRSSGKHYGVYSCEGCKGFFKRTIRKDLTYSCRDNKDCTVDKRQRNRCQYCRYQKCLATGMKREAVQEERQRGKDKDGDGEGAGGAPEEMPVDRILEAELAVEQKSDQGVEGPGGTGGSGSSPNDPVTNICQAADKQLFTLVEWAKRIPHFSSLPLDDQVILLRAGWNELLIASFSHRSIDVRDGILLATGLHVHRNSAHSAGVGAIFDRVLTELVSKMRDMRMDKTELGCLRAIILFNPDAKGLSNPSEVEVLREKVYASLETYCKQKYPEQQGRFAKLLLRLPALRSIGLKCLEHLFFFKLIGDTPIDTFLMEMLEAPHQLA
How it was run: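 Gal4-hybrid RXRα/β/γ reporter gene assays in HEK293T cells. Fold activation is the maximal fold activation versus 0.1% DMSO.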

[5] = molecular target: T4, Peroxisome proliferator-activated receptor gamma (Homo sapiens) (UniProt P37231); test: Agonist activity at Gal4-LBD fused PPARgamma (unknown origin) expressed in HEK293T cells at 10 uM after 14 to 16 hrs by dual-Glo luciferase assay; how it was run: as §2
T4 sequence (whole entry): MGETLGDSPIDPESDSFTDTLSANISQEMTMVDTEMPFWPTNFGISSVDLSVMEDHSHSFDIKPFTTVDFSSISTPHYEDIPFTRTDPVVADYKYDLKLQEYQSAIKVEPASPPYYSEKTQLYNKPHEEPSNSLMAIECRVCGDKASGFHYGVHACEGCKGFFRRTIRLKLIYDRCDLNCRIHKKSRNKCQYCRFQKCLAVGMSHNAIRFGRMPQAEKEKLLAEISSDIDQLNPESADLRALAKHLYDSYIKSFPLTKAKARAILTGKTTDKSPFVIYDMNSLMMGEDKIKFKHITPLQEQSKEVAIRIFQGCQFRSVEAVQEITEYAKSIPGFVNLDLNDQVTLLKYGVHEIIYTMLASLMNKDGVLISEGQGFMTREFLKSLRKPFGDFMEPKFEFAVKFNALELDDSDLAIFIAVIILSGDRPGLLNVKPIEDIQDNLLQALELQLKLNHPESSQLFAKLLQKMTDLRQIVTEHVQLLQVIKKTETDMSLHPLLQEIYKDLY

[6] = organism: Homo sapiens; test: Agonist activity at full-length human PPARgamma/RXR expressed in HEK293T cells at 10 uM after 14 to 16 hrs in presence of 1 uM rosiglitazone by dual-glo luciferase reporter gene assay relative to rosiglitazone; how it was run: as §1

Activity [2]	Activity [3]	fold change (FC) [4]	Activity [5]	Compound	Activity [1] [%]	Activity [6] [%]
				Cc1cc(-c2ccc(C(=O)O)cc2)cc(C(C)(C)C)c1	46	
Active	Active	38	Active	Cc1cc(-c2cc(C(C)(C)C)cc(C(C)(C)C)c2)ccc1C(=O)O		
Active	Active		Active	Cc1cc(-c2cc(C(F)(F)F)cc(C(F)(F)F)c2)ccc1CC(=O)O		84
